Test results as given in ChEMBL document CHEMBL3352237, “Synthesis and biological evaluation of novel peptide BF2 as an antibacterial agent against clinical isolates of vancomycin-resistant enterococci” (J Med Chem, 2014).

How the values were obtained:
Enterococcus faecalis [1] = test: Bactericidal activity against vancomycin-resistant Enterococcus faecalis clinical isolate 7079 after 24 hrs by two-fold serial dilution method; assay type: functional; details: isolate 7079, 24 h
Enterococcus [2] = test: Bactericidal activity against vancomycin-resistant Enterococcus ATCC 51299 after 24 hrs by two-fold serial dilution method; assay type: functional; details: ATCC 51299, 24 h
Enterococcus faecium [3] = test: Bactericidal activity against vancomycin-resistant Enterococcus faecium clinical isolate 6/22 after 24 hrs by two-fold serial dilution method; assay type: functional; details: isolate 6/22, 24 h
Enterococcus faecium [4] = test: Antibacterial activity against vancomycin-resistant Enterococcus faecium clinical isolate 15/213 after overnight incubation by two-fold serial dilution method; assay type: functional
Enterococcus faecalis [5] = test: Bactericidal activity against vancomycin-resistant Enterococcus faecalis clinical isolate 7077 after 24 hrs by two-fold serial dilution method; assay type: functional; details: isolate 7077, 24 h
Enterococcus faecalis [6] = test: Antibacterial activity against vancomycin-resistant Enterococcus faecalis clinical isolate 22/203 after overnight incubation by two-fold serial dilution method; assay type: functional
HEK293 = test: Cytotoxicity against HEK293 cells at 100 to 400 uM after 48 to 72 hrs by MTT assay; assay type: cell-based; details: human, hek293, 400 µM
Enterococcus faecium [7] = test: Antibacterial activity against vancomycin-resistant Enterococcus faecium clinical isolate 5396 after overnight incubation by two-fold serial dilution method; assay type: functional
Enterococcus [8] = test: Bactericidal activity against vancomycin-resistant Enterococcus ATCC 29212 assessed as log reduction at 2 times MIC after 60 to 120 mins by serial dilution method; assay type: functional
Summary of the method: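 Time-kill assay: enterococci exposed to peptide at 2× MIC, with viable counts read as log10 CFU/mL over a 60–120 min exposure. Run on ATCC 29212 and a clinical isolate.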

Enterococcus [9] = test: Antibacterial activity against Enterococcus infected in iv dosed Wistar albino rat assessed as reduction in cell count after 1 hr relative to control; assay type: functional, organism-based
Summary of the method: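 Female Wistar albino rats, 40−45 days old, 125−150 g, 5 groups of 3. Enterococci grown in MH broth to log phase, spun at 1000g for 15 min, diluted in PBS to 4 × 10^6 CFU/mL and inoculated i.v. Treatment i.v. 1 h later at 12.5, 25 or 37.5 mg/kg. Vehicle was 0.1 mL PBS i.v.; linezolid 25 mg/kg i.v. was the positive control. Tail-vein blood taken 1 h after treatment, plated on blood agar, incubated at 37 °C in ambient air overnight, and colonies counted.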

With H-RWRLLLLKKH-OH the MBC (Enterococcus faecalis [1]) was 25 µg/mL, the MBC (Enterococcus [2]) was 25 µg/mL and the MBC (Enterococcus faecium [3]) was 25 µg/mL. The MIC (Enterococcus faecium [4]) was 6.25 µg/mL, the MBC (Enterococcus faecalis [5]) was 25 µg/mL and the MIC (Enterococcus faecalis [6]) was 12.5 µg/mL. The Activity (HEK293) was “Non-toxic”, the MIC (Enterococcus faecium [7]) was 6.25 µg/mL and the MBC (Enterococcus [8]) was 25 µg/mL. For the same substance, the Activity (Enterococcus [9]) was “Dose-dependent effect”.
